According to ChEMBL document CHEMBL4118021, “Studies of TAK1-centered polypharmacology with novel covalent TAK1 inhibitors” (Bioorg Med Chem, 2017):
Activity calls are given as the source filed them. No cut-off for these calls is given here.

Columns and labels:
Type in all cases: cell-based
[1] = target: Proteasome activator complex subunit 1 (Homo sapiens) (UniProt Q06323); test: Binding affinity to PSME1 in human NCI-H23 cells at 1 uM by mass spectrometry based pull down assay
[2] = target: Eukaryotic translation initiation factor 5B (Homo sapiens) (UniProt O60841); test: Binding affinity to EIF5B in human NCI-H23 cells at 1 uM by mass spectrometry based pull down assay
[3] = target: Sarcoplasmic/endoplasmic reticulum calcium ATPase 2 (Homo sapiens) (UniProt P16615); test: Binding affinity to ATP2A2 in human NCI-H23 cells at 1 uM by mass spectrometry based pull down assay
[4] = target: Melanoma-associated antigen 4 (Homo sapiens) (UniProt P43358); test: Binding affinity to MAGEA4 in human NCI-H23 cells at 1 uM by mass spectrometry based pull down assay
Sequence of Melanoma-associated antigen 4 (Homo sapiens) (P43358 whole entry): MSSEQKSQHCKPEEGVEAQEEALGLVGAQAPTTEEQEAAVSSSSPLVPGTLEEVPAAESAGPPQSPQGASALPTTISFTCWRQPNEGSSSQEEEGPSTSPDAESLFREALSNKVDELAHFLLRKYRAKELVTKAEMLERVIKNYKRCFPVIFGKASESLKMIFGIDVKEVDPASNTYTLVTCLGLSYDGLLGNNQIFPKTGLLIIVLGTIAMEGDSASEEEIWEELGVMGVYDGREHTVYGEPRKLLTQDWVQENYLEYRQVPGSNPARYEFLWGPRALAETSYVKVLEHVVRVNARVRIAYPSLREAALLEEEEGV

[5] = target: T1, Serine/threonine-protein kinase D2 (Homo sapiens) (UniProt Q9BZL6); test: Binding affinity to PRKD2 in human NCI-H23 cells at 1 uM by mass spectrometry based pull down assay
T1 sequence (whole entry): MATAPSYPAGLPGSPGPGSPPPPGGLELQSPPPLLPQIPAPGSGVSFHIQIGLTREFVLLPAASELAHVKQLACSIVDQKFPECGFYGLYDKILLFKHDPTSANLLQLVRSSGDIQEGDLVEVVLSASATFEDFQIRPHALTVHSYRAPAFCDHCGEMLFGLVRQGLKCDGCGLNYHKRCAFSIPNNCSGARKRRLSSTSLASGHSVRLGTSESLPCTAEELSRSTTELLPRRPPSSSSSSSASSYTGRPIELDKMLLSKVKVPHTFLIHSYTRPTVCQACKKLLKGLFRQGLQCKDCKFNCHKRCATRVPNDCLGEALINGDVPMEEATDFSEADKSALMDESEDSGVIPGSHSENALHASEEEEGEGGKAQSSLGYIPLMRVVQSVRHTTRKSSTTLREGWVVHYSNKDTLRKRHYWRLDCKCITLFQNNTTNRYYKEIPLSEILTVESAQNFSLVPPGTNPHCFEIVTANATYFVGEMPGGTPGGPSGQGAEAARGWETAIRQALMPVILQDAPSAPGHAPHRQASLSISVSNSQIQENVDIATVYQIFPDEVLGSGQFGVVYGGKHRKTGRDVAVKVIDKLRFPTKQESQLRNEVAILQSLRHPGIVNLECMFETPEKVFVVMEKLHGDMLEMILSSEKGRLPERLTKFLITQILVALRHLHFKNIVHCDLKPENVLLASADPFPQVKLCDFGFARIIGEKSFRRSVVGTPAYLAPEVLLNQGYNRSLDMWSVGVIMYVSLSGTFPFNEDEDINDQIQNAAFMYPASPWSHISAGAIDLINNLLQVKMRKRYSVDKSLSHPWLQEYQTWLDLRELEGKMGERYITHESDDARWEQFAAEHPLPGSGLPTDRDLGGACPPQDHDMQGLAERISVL

[6] = target: Actin-related protein 3 (Homo sapiens) (UniProt P61158); test: Binding affinity to ACTR3 in human NCI-H358 cells at 1 uM by mass spectrometry based pull down assay
Procedure, shortened: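 NCI-H23 or NCI-H358 cells were grown and lysed. Lysates were incubated overnight at 4 °C with 1 μM biotinylated covalent probe or DMSO, then pulled down on streptavidin beads. Proteins were run on polyacrylamide gels and stained with Coomassie. Bands were excised, digested and identified by mass spectrometry.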

[7] = target: Ras GTPase-activating-like protein IQGAP1 (Homo sapiens) (UniProt P46940); test: Binding affinity to IQGAP1 in human NCI-H358 cells at 1 uM by mass spectrometry based pull down assay
Sequence of Ras GTPase-activating-like protein IQGAP1 (Homo sapiens) (P46940 whole entry): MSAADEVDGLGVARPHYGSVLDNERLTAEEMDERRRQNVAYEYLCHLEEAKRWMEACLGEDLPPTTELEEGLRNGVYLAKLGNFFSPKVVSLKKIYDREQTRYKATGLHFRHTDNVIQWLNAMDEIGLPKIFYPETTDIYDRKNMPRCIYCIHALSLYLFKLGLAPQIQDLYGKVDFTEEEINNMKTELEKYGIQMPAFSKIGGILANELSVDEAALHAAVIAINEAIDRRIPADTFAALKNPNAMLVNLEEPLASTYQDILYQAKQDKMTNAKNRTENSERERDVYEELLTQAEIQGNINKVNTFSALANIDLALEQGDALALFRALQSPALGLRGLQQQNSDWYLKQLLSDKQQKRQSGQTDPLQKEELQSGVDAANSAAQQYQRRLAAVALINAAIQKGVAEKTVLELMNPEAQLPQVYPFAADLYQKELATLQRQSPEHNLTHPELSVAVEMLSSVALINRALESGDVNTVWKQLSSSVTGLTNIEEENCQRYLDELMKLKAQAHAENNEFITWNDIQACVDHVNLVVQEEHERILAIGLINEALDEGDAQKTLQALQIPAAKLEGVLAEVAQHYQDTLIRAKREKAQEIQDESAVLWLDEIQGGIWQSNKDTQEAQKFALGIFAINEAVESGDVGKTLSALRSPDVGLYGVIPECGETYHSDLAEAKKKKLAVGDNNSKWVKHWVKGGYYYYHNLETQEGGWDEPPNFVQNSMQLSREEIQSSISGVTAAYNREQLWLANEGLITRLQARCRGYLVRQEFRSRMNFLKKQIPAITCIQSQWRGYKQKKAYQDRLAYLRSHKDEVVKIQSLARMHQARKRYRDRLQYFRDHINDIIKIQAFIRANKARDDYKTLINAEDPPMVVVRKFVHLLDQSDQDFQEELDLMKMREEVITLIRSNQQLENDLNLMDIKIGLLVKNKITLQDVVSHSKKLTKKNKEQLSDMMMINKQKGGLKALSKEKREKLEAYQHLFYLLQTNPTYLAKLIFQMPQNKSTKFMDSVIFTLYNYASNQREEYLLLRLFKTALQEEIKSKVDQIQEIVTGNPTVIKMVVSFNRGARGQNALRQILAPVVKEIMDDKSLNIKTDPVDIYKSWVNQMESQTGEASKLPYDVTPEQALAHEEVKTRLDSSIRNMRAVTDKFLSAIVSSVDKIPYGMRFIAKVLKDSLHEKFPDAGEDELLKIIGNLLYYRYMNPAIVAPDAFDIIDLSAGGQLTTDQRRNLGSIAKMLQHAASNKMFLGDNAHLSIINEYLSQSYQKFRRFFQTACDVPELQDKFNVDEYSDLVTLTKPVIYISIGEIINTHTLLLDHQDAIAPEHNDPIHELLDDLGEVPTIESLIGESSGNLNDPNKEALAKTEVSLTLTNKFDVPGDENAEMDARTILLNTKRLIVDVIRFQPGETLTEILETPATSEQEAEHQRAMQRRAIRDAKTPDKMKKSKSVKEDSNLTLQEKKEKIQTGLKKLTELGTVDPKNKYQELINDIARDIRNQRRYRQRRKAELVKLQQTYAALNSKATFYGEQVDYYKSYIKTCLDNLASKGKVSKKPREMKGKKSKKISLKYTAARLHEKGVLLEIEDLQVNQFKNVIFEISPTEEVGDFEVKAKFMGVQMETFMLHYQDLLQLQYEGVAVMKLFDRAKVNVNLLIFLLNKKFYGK

[8] = target: Opioid growth factor receptor (Homo sapiens) (UniProt Q9NZT2); test: Binding affinity to OGFR in human NCI-H358 cells at 1 uM by mass spectrometry based pull down assay
[9] = target: Glutamine--fructose-6-phosphate aminotransferase [isomerizing] 1 (Homo sapiens) (UniProt Q06210); test: Binding affinity to GFPT1 in human NCI-H358 cells at 1 uM by mass spectrometry based pull down assay
[10] = target: T-complex protein 1 subunit theta (Homo sapiens) (UniProt P50990); test: Binding affinity to CCT8 in human NCI-H358 cells at 1 uM by mass spectrometry based pull down assay
Sequence of T-complex protein 1 subunit theta (Homo sapiens) (P50990 whole entry, one chain of several): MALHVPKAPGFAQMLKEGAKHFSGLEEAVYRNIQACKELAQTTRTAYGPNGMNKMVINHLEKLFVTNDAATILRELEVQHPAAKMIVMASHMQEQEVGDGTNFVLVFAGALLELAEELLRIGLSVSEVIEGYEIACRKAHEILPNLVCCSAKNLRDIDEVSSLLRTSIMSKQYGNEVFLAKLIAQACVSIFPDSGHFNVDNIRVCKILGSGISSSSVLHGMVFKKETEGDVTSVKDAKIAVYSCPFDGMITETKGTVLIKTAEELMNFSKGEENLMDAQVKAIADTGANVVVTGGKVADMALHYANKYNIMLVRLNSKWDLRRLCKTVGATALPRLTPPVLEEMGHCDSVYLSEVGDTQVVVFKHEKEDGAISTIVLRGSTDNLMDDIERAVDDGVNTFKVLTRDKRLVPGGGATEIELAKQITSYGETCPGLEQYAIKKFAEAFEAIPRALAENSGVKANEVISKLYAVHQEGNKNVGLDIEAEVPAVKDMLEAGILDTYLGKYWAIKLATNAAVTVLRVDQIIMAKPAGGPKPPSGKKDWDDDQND

[11] = target: Peroxiredoxin-4 (Homo sapiens) (UniProt Q13162); test: Binding affinity to PRDX4 in human NCI-H358 cells at 1 uM by mass spectrometry based pull down assay
Sequence of Peroxiredoxin-4 (Homo sapiens) (Q13162 whole entry): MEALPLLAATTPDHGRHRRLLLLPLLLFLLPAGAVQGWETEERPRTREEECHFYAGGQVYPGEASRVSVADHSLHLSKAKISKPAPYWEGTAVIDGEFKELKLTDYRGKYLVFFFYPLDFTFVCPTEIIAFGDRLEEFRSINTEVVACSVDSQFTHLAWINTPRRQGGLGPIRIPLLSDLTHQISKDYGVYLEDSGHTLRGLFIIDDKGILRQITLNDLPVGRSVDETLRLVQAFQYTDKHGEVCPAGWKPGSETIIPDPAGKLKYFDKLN

[12] = target: T2, Dual specificity mitogen-activated protein kinase kinase 4 (Homo sapiens) (UniProt P45985); test: Binding affinity to MAP2K4 in human NCI-H358 cells at 1 uM by mass spectrometry based pull down assay
T2 sequence (whole entry): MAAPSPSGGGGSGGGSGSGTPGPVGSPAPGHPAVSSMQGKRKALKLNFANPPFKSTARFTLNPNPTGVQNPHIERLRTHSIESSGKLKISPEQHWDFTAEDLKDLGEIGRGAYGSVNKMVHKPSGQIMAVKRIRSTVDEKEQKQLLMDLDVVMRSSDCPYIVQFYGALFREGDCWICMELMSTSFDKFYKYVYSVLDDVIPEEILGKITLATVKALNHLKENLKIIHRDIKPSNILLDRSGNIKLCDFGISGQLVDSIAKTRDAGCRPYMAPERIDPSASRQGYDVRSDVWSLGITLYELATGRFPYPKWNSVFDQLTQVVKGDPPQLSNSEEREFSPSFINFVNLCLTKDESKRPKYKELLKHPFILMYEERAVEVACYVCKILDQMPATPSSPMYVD

[13] = target: Glucose-6-phosphate isomerase (Homo sapiens) (UniProt P06744); test: Binding affinity to GPI in human NCI-H358 cells at 1 uM by mass spectrometry based pull down assay
[14] = target: Myosin regulatory light chain 12B (Homo sapiens) (UniProt O14950); test: Binding affinity to MYL12B in human NCI-H358 cells at 1 uM by mass spectrometry based pull down assay
Sequence of Myosin regulatory light chain 12B (Homo sapiens) (O14950 whole entry): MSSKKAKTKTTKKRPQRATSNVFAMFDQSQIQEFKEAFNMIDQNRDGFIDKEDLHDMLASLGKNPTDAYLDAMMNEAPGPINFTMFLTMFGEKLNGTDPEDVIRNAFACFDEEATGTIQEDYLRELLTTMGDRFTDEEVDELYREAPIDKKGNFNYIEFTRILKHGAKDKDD

[15] = target: Small proline-rich protein 3 (Homo sapiens) (UniProt Q9UBC9); test: Binding affinity to SPRR3 in human NCI-H358 cells at 1 uM by mass spectrometry based pull down assay
Sequence of Small proline-rich protein 3 (Homo sapiens) (Q9UBC9 whole entry): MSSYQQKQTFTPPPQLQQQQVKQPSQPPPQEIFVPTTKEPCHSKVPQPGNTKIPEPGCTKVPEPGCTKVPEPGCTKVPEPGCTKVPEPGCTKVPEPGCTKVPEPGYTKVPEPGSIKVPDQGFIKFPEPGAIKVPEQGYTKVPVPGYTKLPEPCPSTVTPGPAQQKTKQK

[16] = target: BLOC-2 complex member HPS6 (Homo sapiens) (UniProt Q86YV9); test: Binding affinity to HPS6 in human NCI-H358 cells at 1 uM by mass spectrometry based pull down assay
[17] = target: Fructose-bisphosphate aldolase C (Homo sapiens) (UniProt P09972); test: Binding affinity to ALDOC in human NCI-H358 cells at 1 uM by mass spectrometry based pull down assay
Sequence of Fructose-bisphosphate aldolase C (Homo sapiens) (P09972 whole entry): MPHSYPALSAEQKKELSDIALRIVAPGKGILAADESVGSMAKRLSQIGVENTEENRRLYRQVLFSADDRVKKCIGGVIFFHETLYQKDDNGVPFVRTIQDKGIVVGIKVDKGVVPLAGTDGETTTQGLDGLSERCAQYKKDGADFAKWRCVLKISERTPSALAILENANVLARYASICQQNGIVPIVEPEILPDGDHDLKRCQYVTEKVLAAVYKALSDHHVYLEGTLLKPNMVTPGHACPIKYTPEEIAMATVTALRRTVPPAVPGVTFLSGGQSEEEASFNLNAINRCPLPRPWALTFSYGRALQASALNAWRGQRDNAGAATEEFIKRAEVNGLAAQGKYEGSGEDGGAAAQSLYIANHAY

[18] = target: Vigilin (Homo sapiens) (UniProt Q00341); test: Binding affinity to HDLBP in human NCI-H358 cells at 1 uM by mass spectrometry based pull down assay
Sequence of Vigilin (Homo sapiens) (Q00341 whole entry): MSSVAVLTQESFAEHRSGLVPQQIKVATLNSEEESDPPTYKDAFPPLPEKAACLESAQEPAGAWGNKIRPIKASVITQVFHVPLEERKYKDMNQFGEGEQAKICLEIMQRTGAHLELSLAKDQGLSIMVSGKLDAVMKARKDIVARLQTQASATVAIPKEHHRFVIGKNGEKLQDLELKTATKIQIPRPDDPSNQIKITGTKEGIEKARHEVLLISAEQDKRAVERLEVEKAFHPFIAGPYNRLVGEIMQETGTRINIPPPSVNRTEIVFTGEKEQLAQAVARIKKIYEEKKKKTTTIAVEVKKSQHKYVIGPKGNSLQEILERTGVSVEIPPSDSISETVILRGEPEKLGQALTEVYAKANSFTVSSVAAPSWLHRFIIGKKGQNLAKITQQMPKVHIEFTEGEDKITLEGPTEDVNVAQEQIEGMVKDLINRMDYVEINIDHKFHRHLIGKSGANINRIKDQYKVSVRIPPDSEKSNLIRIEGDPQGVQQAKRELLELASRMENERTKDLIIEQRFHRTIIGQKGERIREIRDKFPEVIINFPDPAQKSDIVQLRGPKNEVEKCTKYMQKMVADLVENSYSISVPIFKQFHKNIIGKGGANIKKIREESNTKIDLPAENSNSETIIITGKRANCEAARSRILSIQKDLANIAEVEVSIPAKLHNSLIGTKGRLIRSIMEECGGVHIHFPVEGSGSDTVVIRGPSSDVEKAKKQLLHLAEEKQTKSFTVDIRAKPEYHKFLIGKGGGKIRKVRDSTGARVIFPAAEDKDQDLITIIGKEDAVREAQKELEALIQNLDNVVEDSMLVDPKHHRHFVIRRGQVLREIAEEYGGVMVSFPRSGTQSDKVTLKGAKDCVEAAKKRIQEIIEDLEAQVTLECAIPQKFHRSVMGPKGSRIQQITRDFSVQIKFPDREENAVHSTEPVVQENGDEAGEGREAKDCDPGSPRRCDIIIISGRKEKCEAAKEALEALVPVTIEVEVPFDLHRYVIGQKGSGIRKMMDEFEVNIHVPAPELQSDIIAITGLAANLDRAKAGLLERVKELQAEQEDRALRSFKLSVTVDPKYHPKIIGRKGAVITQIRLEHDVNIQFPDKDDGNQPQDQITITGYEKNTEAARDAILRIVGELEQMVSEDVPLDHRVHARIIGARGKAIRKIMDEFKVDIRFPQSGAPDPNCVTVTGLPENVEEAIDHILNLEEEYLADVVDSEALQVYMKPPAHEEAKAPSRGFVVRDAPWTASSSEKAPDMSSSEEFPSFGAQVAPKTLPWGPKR

[19] = target: Leucine-rich repeat flightless-interacting protein 1 (Homo sapiens) (UniProt Q32MZ4); test: Binding affinity to LRRFIP1 in human NCI-H358 cells at 1 uM by mass spectrometry based pull down assay
[20] = target: ADP-ribosylation factor 5 (Homo sapiens) (UniProt P84085); test: Binding affinity to ARF5 in human NCI-H358 cells at 1 uM by mass spectrometry based pull down assay

Sequence of Proteasome activator complex subunit 1 (Homo sapiens) (Q06323 whole entry, one chain of several): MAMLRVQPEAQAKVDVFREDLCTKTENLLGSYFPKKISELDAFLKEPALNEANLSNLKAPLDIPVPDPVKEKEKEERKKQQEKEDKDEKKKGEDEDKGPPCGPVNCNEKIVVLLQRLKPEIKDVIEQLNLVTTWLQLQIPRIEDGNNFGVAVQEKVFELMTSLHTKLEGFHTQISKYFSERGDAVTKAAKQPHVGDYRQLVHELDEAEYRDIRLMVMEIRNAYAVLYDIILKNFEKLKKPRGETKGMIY

Activity [1]: Active
Activity [2]: Active
Activity [3]: Active
Activity [4]: Active
Activity [5]: Active
Activity [6]: Active
Activity [7]: Active
Activity [8]: Active
Activity [9]: Active
Activity [10]: Active
Activity [11]: Active
Activity [12]: Active
Activity [13]: Active
Activity [14]: Active
Activity [15]: Active
Activity [16]: Active
Activity [17]: Active
Activity [18]: Active
Activity [19]: Active
Activity [20]: Active
SMILES: C=CC(=O)Nc1ccccc1Nc1nc(Nc2ccc(N3CCN(CCOCCOCCOCCNC(=O)CCCC[C@@H]4SC[C@@H]5NC(=O)N[C@@H]54)CC3)cc2)ncc1Cl
